Activity data for one molecule are collected here from ChEMBL document CHEMBL4184236, “Design, synthesis and biological evaluation of matrine derivatives as potential anticancer agents” (Bioorg Med Chem Lett, 2018).

Test [1] concerns SMMC-7721. The test can be described thus: Induction of cell cycle arrest in human SMMC7721 cells assessed as accumulation at S phase at 30 uM incubated for 24 hrs by propidium iodide staining based flow cytometry (reference value: 17.2%). The format is functional.
Test [2] deals with CNE-2. The test is described as follows: Induction of cell cycle arrest in human CNE2 cells assessed as accumulation at G0-G1 phase at 30 uM incubated for 24 hrs by propidium iodide staining based flow cytometry (reference value: 69.3%). The format is functional.
The test system of test [3] is CNE-2. The test can be described thus: Induction of cell cycle arrest in human CNE2 cells assessed as accumulation at G2/M phase at 5 uM incubated for 24 hrs by propidium iodide staining based flow cytometry (reference value: 19.8%). Format: functional.
Test [4] concerns SMMC-7721. The test is described as follows: Induction of apoptosis in human SMMC7721 cells incubated for 24 hrs by Annexin V-FITC/PI dual staining based flow cytometry. The format is functional, cell-based. An outline of the steps: (§1)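 CNE2 and SMMC-7721 cells were treated for 24 h at 0, 5, 10 or 30 µM, or at 0, 10, 20 or 50 µM depending on compound. Cells were stained with Annexin V-FITC/propidium iodide and quantified by flow cytometry. Apoptotic cells were counted as AV+/PI− (lower right) plus AV+/PI+ (upper right) quadrants.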

Test [5] relates to CNE-2. The test is described as follows: Induction of apoptosis in human CNE2 cells assessed as early apoptotic cells level at 30 uM incubated for 24 hrs by Annexin V-FITC/PI dual staining based flow cytometry (reference value: 3.56%). The format is functional. The gist of the method: as §1
Test [6] relates to SMMC-7721. The test can be described thus: Induction of apoptosis in human SMMC7721 cells assessed as necrotic cells level at 5 uM incubated for 24 hrs by Annexin V-FITC/PI dual staining based flow cytometry (reference value: 2.47%). Format: functional. The gist of the method: as §1
For test [7], the system named is CNE-2. The test is described as follows: Induction of cell cycle arrest in human CNE2 cells assessed as accumulation at G2/M phase incubated for 24 hrs by propidium iodide staining based flow cytometry. The format is functional.
The subject of test [8] is SMMC-7721. The test can be described thus: Induction of cell cycle arrest in human SMMC7721 cells assessed as accumulation at G0-G1 phase at 30 uM incubated for 24 hrs by propidium iodide staining based flow cytometry (reference value: 64.1%). The format is functional.
The test system of test [9] is CNE-2. The test is described as follows: Induction of apoptosis in human CNE2 cells assessed as viable cells level at 5 uM incubated for 24 hrs by Annexin V-FITC/PI dual staining based flow cytometry (reference value: 91.6%). The format is functional. The gist of the method:
as §1

In test [10] the test system is CNE-2. The test can be described thus: Induction of apoptosis in human CNE2 cells assessed as viable cells level at 10 uM incubated for 24 hrs by Annexin V-FITC/PI dual staining based flow cytometry (reference value: 91.6%). Format: functional. An outline of the steps:
as §1

The test system of test [11] is SMMC-7721. The test can be described thus: Induction of apoptosis in human SMMC7721 cells assessed as necrotic cells level at 10 uM incubated for 24 hrs by Annexin V-FITC/PI dual staining based flow cytometry (reference value: 2.47%). The format is functional. The gist of the method: as §1
Test [12] concerns SMMC-7721. The test is described as follows: Induction of apoptosis in human SMMC7721 cells assessed as early apoptotic cells level at 30 uM incubated for 24 hrs by Annexin V-FITC/PI dual staining based flow cytometry (reference value: 1.36%). The format is functional. An outline of the steps: as §1
Test [13] deals with CNE-2. The test can be described thus: Induction of apoptosis in human CNE2 cells assessed as necrotic cells level at 5 uM incubated for 24 hrs by Annexin V-FITC/PI dual staining based flow cytometry (reference value: 3.43%). Format: functional. The gist of the method: as §1
For test [14], the system named is CNE-2. The test is described as follows: Induction of apoptosis in human CNE2 cells assessed as late apoptotic cells level at 30 uM incubated for 24 hrs by Annexin V-FITC/PI dual staining based flow cytometry (reference value: 1.37%). Format: functional. The gist of the method: as §1
For test [15], the system named is SMMC-7721. The test is described as follows: Induction of apoptosis in human SMMC7721 cells assessed as viable cells level at 30 uM incubated for 24 hrs by Annexin V-FITC/PI dual staining based flow cytometry (reference value: 95.3%). Format: functional. The gist of the method: as §1
For test [16], the system named is CNE-2. The test can be described thus: Induction of cell cycle arrest in human CNE2 cells assessed as accumulation at G2/M phase at 10 uM incubated for 24 hrs by propidium iodide staining based flow cytometry (reference value: 19.8%). Format: functional.
In test [17] the test system is SMMC-7721. The test is described as follows: Induction of apoptosis in human SMMC7721 cells assessed as late apoptotic cells level at 5 uM incubated for 24 hrs by Annexin V-FITC/PI dual staining based flow cytometry (reference value: 0.88%). Format: functional. An outline of the steps: as §1
The test system of test [18] is CNE-2. The test can be described thus: Induction of cell cycle arrest in human CNE2 cells assessed as accumulation at S phase at 5 uM incubated for 24 hrs by propidium iodide staining based flow cytometry (reference value: 10.3%). Format: functional.
In test [19] the test system is SMMC-7721. The test is described as follows: Induction of apoptosis in human SMMC7721 cells assessed as viable cells level at 5 uM incubated for 24 hrs by Annexin V-FITC/PI dual staining based flow cytometry (reference value: 95.3%). The format is functional. The gist of the method:
as §1

Test [20] relates to SMMC-7721. The test can be described thus: Induction of cell cycle arrest in human SMMC7721 cells assessed as accumulation at G0-G1 phase at 10 uM incubated for 24 hrs by propidium iodide staining based flow cytometry (reference value: 64.1%). Format: functional.
Test [21] deals with CNE-2. The test can be described thus: Induction of cell cycle arrest in human CNE2 cells assessed as accumulation at subG1 phase at 10 uM incubated for 24 hrs by propidium iodide staining based flow cytometry (reference value: 0.55%). Format: functional.
Test [22] deals with CNE-2. The test is described as follows: Induction of apoptosis in human CNE2 cells assessed as early apoptotic cells level at 5 uM incubated for 24 hrs by Annexin V-FITC/PI dual staining based flow cytometry (reference value: 3.56%). The format is functional. The gist of the method: as §1
Test [23] has as its system CNE-2. The test can be described thus: Induction of cell cycle arrest in human CNE2 cells assessed as accumulation at G2/M phase at 30 uM incubated for 24 hrs by propidium iodide staining based flow cytometry (reference value: 19.8%). The format is functional.
Test [24] concerns CNE-2. The test can be described thus: Induction of cell cycle arrest in human CNE2 cells assessed as accumulation at subG1 phase at 30 uM incubated for 24 hrs by propidium iodide staining based flow cytometry (reference value: 0.55%). Format: functional.

`COc1cc(Cn2cccc2/C=C2\CC[C@@H]3[C@H]4CCCN5CCC[C@@H](CN3C2=O)[C@@H]45)cc(OC)c1`: the Activity in the test with SMMC-7721 [1] is 9.28%; with CNE-2 [2] it was 9.89%; with CNE-2 [3], 29.5%; in the test on SMMC-7721 [4], “Dose-dependent effect”; in the test with CNE-2 [5], 34.6%; in the test with SMMC-7721 [6] it was 4.04%. Moreover, the Activity result was “Dose-dependent effect” in the test on CNE-2 [7]; 8.58% in the test on SMMC-7721 [8]; 85.5% with CNE-2 [9]; 60.7% in the test on CNE-2 [10]; 6.65% with SMMC-7721 [11]; 33.1% in the test on SMMC-7721 [12]. Also, the Activity was 2.58% in the test with CNE-2 [13]; 16% with CNE-2 [14]; 46.3% with SMMC-7721 [15]; 89.4% in the test with CNE-2 [16]; 4.06% with SMMC-7721 [17]; 11% with CNE-2 [18]. Moreover, the Activity was determined as 78.1% in the test on SMMC-7721 [19]; 5.61% with SMMC-7721 [20]; 4.35% in the test on CNE-2 [21]; 8.79% with CNE-2 [22]; 81.1% with CNE-2 [23]; 4.2% in the test with CNE-2 [24].
